Compound activity: PubChem BioAssay, several laboratories
Hits are enriched below; roughly 4.5% of the tested compounds scored in any of these assays.
MrgX1 antag = antagonists of human MrgX1 receptor, primary screen, HEK293 cells, Fluo-4 calcium flux; Mas-related G-protein coupled receptor member X1 (Homo sapiens), Q96LB2; 310,000 tested, 1.3% active; BAM8-22 antagonism; stronger effect = lower value; AID 588676, 2011; B-score at 10 µM;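 active = calcium-response B-score plate-corrected more than 3 library SD below zero, starting fluorescence within 5 deviations, no agonist response on first addition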;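 also: peak minus trough fluorescence over baseline after final BAM8-22 challenge near maximal dose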
Target sequence (Q96LB2 whole entry, looked up): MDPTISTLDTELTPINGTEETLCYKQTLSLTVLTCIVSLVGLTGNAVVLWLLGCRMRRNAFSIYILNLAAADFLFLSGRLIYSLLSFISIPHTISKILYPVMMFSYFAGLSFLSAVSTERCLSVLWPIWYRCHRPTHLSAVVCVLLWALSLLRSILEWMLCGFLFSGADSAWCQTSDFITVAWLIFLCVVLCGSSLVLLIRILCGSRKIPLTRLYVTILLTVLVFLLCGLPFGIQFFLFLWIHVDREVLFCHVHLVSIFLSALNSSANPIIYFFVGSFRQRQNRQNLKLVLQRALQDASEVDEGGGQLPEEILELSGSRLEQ
RGS4 act = RGS4 potentiators or activators, primary screen, cell-based, HEK293 M3R inducible RGS4, calcium flux; carbachol calcium flux Fluo4; stronger effect = lower value; B-score at 10 µM; 310,000 tested, 0.92% active; AID 463111, 2010;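 active = B-score of the integrated calcium signal more than 4 SD below the library mean, with starting fluorescence not abnormally high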;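 also: negative B-score means reduced calcium response which marks RGS4 activation or potentiation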
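Material: Inducible-RGS4 HEK293 cells carrying M3 receptor; also added: carbachol at ECmax as muscarinic agonist stimulus; incubation: compound preincubation 20 min at room temperature before agonist; signal: Fluo4-AM (2 µM) calcium-flux fluorescence, kinetic read; measure: integrated calcium ratio converted to B score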
RGS4 inh = RGS4 inhibitors, primary screen, cell-based, HEK293 M3R inducible RGS4, calcium flux; Regulator of G-protein signaling 4 (Homo sapiens), P49798; Fluo-4 calcium flux; stronger effect = higher value; triggered by carbachol at its EC20; B-score at 10 µM; 310,000 tested, 0.45% active; AID 463165, 2010;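 active = B-score, a plate-corrected calcium signal, over three deviations above library mean, with baseline fluorescence within five deviations of library mean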;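 also: RGS4 expression induced by doxycycline in cells with stable M3 receptor; B-score is computed from the integrated fluorescence ratio over baseline after carbachol; higher B-score means a larger calcium signal and so more RGS4 inhibition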
Target sequence (P49798 whole entry, looked up): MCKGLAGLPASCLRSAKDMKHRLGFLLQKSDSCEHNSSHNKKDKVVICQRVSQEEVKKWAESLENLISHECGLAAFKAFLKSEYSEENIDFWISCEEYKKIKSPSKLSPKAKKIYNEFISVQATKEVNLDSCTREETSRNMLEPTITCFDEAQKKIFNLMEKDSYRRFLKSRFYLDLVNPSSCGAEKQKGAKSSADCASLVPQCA
PHOSPHO1 inh = PubChem AID 1565 | Phosphoethanolamine/phosphocholine phosphatase (Homo sapiens), Q8TCT1 | recombinant PHOSPHO1, absorbance phosphatase assay | inhibition, % at 13.3 µM | 290,000 tested, 1.1% active; in the data active = inhibition above about 60%
MrgX1 agonist = agonists of human MrgX1 receptor, primary screen, HEK293 cells, Fluo-4 calcium flux; Fluo-4 calcium fluorescence, agonist mode; stronger effect = higher value; B-score at 10 µM; 310,000 tested, 0.44% active;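 active = calcium response B-score plate-corrected fluorescence ratio at least 3 library SD, with starting fluorescence B-score inside 5 SD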
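Assay system: MrgX1-expressing HEK293 cells / Amount: fifteen thousand cells per well / Doses: test compound in the initial addition of three / Timing: cells plated overnight, dye loaded 0.5 h 37 °C, 0.5 h room temperature / Technique: kinetic calcium dye fluorescence, Fluo-4 NW / Control set: positive and negative controls per plate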
MrgX1 allo act = positive allosteric modulators of MrgX1, primary screen, HEK293 cells, Fluo-4 calcium flux; FDSS; stronger effect = higher value; B-score at 10 µM; Mas-related G-protein coupled receptor member X1 (Homo sapiens), Q96LB2; 310,000 tested, 0.63% active; AID 588675, 2011;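 active = plate-corrected calcium response at least 3 library SD above typical, normal starting fluorescence, not activating the receptor alone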;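 also: compound read alongside a low EC10 to EC30 dose of BAM8-22 agonist; peak minus trough fluorescence over baseline measured at the second addition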
RGS4 inh valid = enhanced carbachol calcium response, M3R/RGS4 cells, RGS4 inhibitor project, cell-based, validation screen, HEK293 M3R/RGS4, calcium flux. 1,700 tested, 65% active. shares compounds with RGS4 inh. calcium response, % at 10 µM. AID 492999, 2010. carbachol calcium Fluo-4 fluorescence; carbachol added at its EC20; 0 = buffer wells, 100 = carbachol control;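 active = duplicate-averaged calcium response above the buffer-only control mean plus 5 SD of those controls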;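 also: integrated fluorescence ratio F max minus min over baseline F0; higher response in RGS4-induced cells means RGS4 inhibition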
M3R Ca ctr = carbachol calcium response in non-induced M3R cells, confirmation, counter-screen for RGS4 inhibitor project, cell-based, HEK293 M3R | shares compounds with RGS4 inh | carbachol calcium Fluo-4; submaximal (EC20) carbachol stimulus; buffer wells 0%, carbachol control wells 100% | activity (percent), % at 10 µM | 1,900 tested, 20% active | AID 493000, 2010; call rule not given here;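 also: RGS4 induction absent so cells express M3R without RGS4; higher means more calcium signal and flags a non-specific hit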
M3R basal Ca ctr = second counter-screen for RGS4 inhibitors: non-induced cells without carbachol; shares compounds with RGS4 inh; HEK293 M3R/RGS4 non-induced, Fluo-4 calcium, no carbachol; normalised: buffer wells 0%, carbachol wells 100%; calcium response (agonist-mode artifact), % at 10 µM; 1,900 tested, 22% active; AID 493001;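 active = duplicate-averaged calcium rise in uninduced cells above buffer wells' mean plus 5 SD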
An asterisk follows results filed as active; i = inactive; nt = no result shown.

SMILES	MrgX1 antag	RGS4 act	RGS4 inh	PHOSPHO1 inh	MrgX1 agonist	MrgX1 allo act	RGS4 inh valid	M3R Ca ctr	M3R basal Ca ctr
c1ccc2nc3ccccc3nc2c1	i	i	i	-4.4	i	i	nt	nt	nt
CC(C)C(=O)Nc1ccc(NC(=O)c2cccc3c(Br)cccc23)cc1	i	i	i	46.6	i	i	nt	nt	nt
CCCCC1=CC2=C(c3ccco3)C(=O)C(C)(OC(=O)c3ccc(OC)cc3)C(=O)C2=CN1CC(C)C (stereo not drawn)	i	i	6.75*	4.5	i	i	5.0%*	i	i
C=CCOc1nc2sc(C)c(C)c2c(=O)n1-c1ccccc1	i	i	6.04*	55.1	i	i	i	i	i
O=C1NC(c2ccccc2)=C(c2ccc3ccccc3n2)C(c2ccccc2)N1 (stereo not drawn)	i	i	i	-0.2	i	i	nt	nt	nt
COc1ccc(/C=C2\SC(=S)N(CCC(=O)Nc3ccccc3C(=O)O)C2=O)cc1	i	i	i	14.1	i	i	nt	nt	nt
Cc1cc[n+](-c2ccccc2)c2ccccc12	i	i	i	27.7	i	i	nt	nt	nt
CCOc1cc2c(cc1C=O)OC(C)C2 (stereo not drawn)	i	i	i	12.4	i	i	nt	nt	nt
CCOC(=O)C1=C(c2ccccc2)Nc2ncnn2C1c1ccc(C(=O)O)cc1 (stereo not drawn)	i	i	i	43.0	i	i	nt	nt	nt
Cc1oc(-c2ccccc2Cl)nc1CS(=O)CC(=O)NCc1ccc2c(c1)OCO2 (stereo not drawn)	i	i	i	-16.8	i	i	nt	nt	nt
Cc1ccc(-c2nc3c(c(=O)[nH]c(=O)n3Cc3ccccc3)n2Cc2ccccc2)o1	nt	i	8.18*	-20.9	nt	nt	24.0%*	i	7.0%*
COC(=O)c1cc(S(=O)(=O)N2CCCC2=O)c(Cl)cc1Cl	i	i	i	30.2	i	i	nt	nt	nt
C=CCn1c(SCC(=O)N2CCc3ccccc3C2)nc2sc(CC)cc2c1=O	i	i	i	-16.4	i	i	nt	nt	nt
CCOC(=O)Nc1ccc(C(=O)/C=C/c2ccccc2)cc1	i	i	i	11.7	i	i	nt	nt	nt
CCOc1ccccc1-n1c(SCC(=O)Nc2ccccc2C(=O)O)nc2ccccc2c1=O	i	i	i	-4.0	i	i	nt	nt	nt
O=C1NC(c2ccccc2)=C(c2nc3ccccc3s2)C(c2ccc(O)cc2)N1 (stereo not drawn)	i	i	8.59*	26.1	i	i	8.5%*	i	8.0%*
COc1ccc(C2Nc3ccccc3C(=O)N2c2ccc(C)cc2)cc1Cn1cc([N+](=O)[O-])cn1 (stereo not drawn)	i	i	i	45.9	i	i	nt	nt	nt
Cc1c(NC(=O)c2cc(-n3cnnc3)ccc2Cl)cccc1-c1nc2ccccc2s1	i	i	i	39.9	i	i	nt	nt	nt
Cc1ccccc1SC1CCN(Cc2nc(C3CC3)no2)CC1	i	i	i	9.5	i	i	nt	nt	nt
CN(C)c1ccc(C(C[N+](=O)[O-])c2c(N)n(C)c(=O)n(C)c2=O)c(F)c1C#N (stereo not drawn)	i	i	22.1*	35.1	31.2*	i	62.0%*	i	i
COc1cc(C2C3=C(CCCC3=O)Nc3c2c(C)nn3-c2cccc(C)c2)cc(OC)c1O (stereo not drawn)	i	i	6.34*	28.1	i	i	13.5%*	40.0%*	i
